The target in experiment [1] is Rho-associated protein kinase 2 (Homo sapiens) (UniProt O75116). Put plainly: Inhibition of ROCK2 (unknown origin) at 10 uM relative to control. A digest of the protocol:
(§1)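 Single-concentration screen of each compound against a 59-protein-kinase panel, run at 10 µM or 1 µM. Activity relative to control is shown as a heat map across the panel.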

Experiment [2] addresses Phosphorylase kinase (Homo sapiens) (UniProt P15735+P46020+P46019+Q93100+Q16816). The experiment in a line: Inhibition of PHK (unknown origin) at 10 uM relative to control. The format is protein-complex assay. A digest of the protocol: as §1
Experiment [3] addresses Serine/threonine-protein kinase pim-1 (Homo sapiens) (UniProt P11309). The experiment in a line: Inhibition of PIM1 (unknown origin) at 10 uM relative to control. A digest of the protocol: as §1
The target of experiment [4] is MAP kinase-interacting serine/threonine-protein kinase 2 (Homo sapiens) (UniProt Q9HBH9). Put plainly: Inhibition of MNK2 (unknown origin) at 10 uM relative to control. In outline:
as §1

The species entered for the next experiment is Homo sapiens. The experiment in a line: Inhibition of VEGFR (unknown origin) at 10 uM relative to control. A digest of the protocol:
(§2)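 Single-concentration screen across a panel of 59 protein kinases, with each compound tested at one fixed concentration. The read-out is residual kinase activity relative to control. Panel results are also condensed into a rescaled geometric mean (RGM) selectivity score.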

The target in experiment [5] is CDK2/Cyclin A2 (Homo sapiens) (UniProt P24941+P20248). The experiment in a line: Inhibition of CDK2/cyclinA (unknown origin) at 10 uM relative to control. The format is protein-complex assay. A digest of the protocol:
(§3)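 Single-point screen of each compound against a panel of 59 protein kinases, at 1 or 10 μM. The panel data are also summarised as a rescaled geometric mean selectivity score.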

The target of experiment [6] is T1, Inhibitor of nuclear factor kappa-B kinase subunit beta (Homo sapiens) (UniProt O14920).
T1 sequence (whole entry): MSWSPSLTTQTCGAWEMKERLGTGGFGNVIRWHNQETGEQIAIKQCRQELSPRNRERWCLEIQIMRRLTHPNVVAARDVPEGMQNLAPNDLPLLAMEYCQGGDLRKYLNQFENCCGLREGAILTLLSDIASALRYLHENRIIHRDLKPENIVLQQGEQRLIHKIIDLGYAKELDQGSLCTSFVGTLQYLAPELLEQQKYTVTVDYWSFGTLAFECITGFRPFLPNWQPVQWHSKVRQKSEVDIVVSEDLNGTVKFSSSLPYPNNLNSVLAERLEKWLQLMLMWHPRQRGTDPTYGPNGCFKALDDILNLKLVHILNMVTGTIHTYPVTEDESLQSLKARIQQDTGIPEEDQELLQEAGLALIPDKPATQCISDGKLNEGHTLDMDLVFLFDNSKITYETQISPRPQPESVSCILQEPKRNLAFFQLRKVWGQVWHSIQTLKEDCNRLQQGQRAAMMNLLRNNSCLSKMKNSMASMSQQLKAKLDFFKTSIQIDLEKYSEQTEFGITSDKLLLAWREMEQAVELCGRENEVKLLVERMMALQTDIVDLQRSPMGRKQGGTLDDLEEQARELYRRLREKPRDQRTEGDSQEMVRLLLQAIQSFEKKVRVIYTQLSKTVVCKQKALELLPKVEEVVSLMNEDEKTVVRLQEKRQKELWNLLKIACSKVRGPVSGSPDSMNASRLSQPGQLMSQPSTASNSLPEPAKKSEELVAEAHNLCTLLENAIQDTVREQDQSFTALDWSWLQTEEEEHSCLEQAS
Put plainly: Inhibition of IKKb (unknown origin) at 10 uM relative to control. A digest of the protocol: as §3

For experiment [7], the target named is T2, Serine/threonine-protein kinase Chk1 (Homo sapiens) (UniProt O14757).
T2 sequence (whole entry): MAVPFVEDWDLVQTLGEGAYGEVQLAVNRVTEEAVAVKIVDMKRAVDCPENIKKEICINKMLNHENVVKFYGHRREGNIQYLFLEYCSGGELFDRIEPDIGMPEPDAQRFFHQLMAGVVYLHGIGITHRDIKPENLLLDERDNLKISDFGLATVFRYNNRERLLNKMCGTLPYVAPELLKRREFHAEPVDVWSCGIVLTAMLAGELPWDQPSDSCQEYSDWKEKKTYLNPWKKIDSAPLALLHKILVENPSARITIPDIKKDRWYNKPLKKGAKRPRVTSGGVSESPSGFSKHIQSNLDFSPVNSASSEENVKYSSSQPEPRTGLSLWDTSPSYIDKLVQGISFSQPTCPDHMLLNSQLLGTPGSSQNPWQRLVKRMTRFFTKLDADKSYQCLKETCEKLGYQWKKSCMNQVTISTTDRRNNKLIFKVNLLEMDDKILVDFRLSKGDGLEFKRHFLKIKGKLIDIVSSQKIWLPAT
Put plainly: Inhibition of CHK1 (unknown origin) at 10 uM relative to control. A digest of the protocol:
as §3

The target in experiment [8] is SRSF protein kinase 1 (Homo sapiens) (UniProt Q96SB4). The experiment in a line: Inhibition of SRPK1 (unknown origin) at 10 uM relative to control. In outline: as §2
Sequence of SRSF protein kinase 1 (Homo sapiens) (Q96SB4 whole entry): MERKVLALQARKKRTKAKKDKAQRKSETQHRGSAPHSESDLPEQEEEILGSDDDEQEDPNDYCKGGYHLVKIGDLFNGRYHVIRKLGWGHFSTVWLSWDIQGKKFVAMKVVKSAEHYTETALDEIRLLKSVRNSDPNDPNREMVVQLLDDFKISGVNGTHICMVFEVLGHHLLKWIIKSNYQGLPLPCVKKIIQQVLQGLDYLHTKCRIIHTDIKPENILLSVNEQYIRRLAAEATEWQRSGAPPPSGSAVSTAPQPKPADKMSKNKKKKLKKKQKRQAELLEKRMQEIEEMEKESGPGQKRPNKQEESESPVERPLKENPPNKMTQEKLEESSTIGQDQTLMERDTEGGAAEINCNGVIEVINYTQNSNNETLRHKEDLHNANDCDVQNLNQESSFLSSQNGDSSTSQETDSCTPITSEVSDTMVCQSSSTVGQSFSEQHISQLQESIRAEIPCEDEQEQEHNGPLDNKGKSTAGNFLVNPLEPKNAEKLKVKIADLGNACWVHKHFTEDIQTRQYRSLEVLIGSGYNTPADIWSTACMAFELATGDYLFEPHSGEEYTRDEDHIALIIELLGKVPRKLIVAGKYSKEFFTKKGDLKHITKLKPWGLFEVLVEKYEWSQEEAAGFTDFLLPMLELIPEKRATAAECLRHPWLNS
For experiment [9], the target named is T3, Serine/threonine-protein kinase Nek2 (Homo sapiens) (UniProt P51955).
T3 sequence (whole entry): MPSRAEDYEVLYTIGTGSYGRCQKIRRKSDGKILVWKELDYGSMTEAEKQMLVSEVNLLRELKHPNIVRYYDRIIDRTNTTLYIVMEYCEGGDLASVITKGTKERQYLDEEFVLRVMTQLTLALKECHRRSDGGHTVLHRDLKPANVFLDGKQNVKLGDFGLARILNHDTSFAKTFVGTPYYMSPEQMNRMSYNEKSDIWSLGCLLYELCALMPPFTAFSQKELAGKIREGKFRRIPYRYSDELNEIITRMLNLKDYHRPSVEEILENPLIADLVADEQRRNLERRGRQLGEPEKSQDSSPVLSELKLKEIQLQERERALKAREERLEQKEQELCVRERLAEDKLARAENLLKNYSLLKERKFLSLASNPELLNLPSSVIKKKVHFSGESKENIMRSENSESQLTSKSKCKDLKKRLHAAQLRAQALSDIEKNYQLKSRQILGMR
The experiment in a line: Inhibition of NEK2a (unknown origin) at 10 uM relative to control. In outline: as §1

Experiment [10] concerns the target Calcium/calmodulin-dependent protein kinase type 1 (Homo sapiens) (UniProt Q14012). Put plainly: Inhibition of CAMK1 (unknown origin) at 10 uM relative to control. In outline: as §3

Sequence of MAP kinase-interacting serine/threonine-protein kinase 2 (Homo sapiens) (Q9HBH9 whole entry, looked up): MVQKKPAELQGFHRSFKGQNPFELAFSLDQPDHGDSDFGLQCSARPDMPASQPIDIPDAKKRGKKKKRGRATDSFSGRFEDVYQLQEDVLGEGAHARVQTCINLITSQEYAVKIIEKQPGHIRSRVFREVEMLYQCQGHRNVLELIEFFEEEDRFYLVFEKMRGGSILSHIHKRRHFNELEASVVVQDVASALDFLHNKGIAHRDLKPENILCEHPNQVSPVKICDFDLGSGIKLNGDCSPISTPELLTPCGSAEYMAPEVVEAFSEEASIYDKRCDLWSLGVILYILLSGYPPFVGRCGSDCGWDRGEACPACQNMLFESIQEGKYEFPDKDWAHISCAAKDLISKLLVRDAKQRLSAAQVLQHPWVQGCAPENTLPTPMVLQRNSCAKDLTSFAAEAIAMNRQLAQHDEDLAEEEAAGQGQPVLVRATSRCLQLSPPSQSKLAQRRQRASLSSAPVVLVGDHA
Sequence of Rho-associated protein kinase 2 (Homo sapiens) (O75116 whole entry, looked up): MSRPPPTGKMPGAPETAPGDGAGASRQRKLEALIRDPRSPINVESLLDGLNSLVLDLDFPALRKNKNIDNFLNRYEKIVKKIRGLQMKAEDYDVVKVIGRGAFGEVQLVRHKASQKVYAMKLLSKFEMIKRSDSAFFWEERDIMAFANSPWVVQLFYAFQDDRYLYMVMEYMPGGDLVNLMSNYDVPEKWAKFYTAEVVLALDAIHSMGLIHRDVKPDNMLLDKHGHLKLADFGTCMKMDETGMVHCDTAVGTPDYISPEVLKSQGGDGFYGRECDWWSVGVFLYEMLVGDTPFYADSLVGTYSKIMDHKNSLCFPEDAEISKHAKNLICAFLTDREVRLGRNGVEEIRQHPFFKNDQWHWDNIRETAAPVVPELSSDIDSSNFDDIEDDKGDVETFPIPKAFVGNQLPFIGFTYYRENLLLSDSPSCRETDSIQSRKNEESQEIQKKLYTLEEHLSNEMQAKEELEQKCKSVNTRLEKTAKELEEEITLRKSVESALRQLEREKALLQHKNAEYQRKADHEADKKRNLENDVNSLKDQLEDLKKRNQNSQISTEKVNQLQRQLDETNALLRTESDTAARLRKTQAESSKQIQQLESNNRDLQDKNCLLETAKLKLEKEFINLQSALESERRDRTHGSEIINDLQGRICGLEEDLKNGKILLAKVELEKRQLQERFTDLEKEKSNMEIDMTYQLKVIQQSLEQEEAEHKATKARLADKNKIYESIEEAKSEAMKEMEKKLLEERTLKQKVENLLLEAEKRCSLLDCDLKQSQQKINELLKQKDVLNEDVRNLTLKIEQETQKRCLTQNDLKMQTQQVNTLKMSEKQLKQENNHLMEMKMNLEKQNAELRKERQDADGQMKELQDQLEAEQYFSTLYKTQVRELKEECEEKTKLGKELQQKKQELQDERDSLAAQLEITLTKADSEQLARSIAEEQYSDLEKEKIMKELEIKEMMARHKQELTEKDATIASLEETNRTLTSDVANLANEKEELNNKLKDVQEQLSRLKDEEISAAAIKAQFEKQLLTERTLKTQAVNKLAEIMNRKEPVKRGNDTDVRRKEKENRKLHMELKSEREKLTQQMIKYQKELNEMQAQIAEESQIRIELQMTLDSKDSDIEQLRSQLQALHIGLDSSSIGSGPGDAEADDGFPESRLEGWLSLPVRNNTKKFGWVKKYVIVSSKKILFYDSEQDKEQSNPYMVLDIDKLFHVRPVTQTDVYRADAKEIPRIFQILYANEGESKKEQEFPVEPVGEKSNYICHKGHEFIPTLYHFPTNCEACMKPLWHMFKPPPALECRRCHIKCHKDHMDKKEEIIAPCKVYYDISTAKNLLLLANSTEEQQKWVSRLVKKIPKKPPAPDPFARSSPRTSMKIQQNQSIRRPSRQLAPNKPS
Sequence of Serine/threonine-protein kinase pim-1 (Homo sapiens) (P11309 whole entry, looked up): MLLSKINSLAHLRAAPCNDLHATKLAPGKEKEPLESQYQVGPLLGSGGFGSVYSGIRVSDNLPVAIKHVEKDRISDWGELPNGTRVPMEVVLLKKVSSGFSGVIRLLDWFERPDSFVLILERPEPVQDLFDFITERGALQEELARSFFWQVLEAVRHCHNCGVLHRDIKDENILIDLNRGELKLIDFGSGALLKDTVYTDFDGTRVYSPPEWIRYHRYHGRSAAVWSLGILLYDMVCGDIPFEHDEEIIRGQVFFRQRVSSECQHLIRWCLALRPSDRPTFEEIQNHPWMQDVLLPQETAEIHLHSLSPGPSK
Sequence of Calcium/calmodulin-dependent protein kinase type 1 (Homo sapiens) (Q14012 whole entry, looked up): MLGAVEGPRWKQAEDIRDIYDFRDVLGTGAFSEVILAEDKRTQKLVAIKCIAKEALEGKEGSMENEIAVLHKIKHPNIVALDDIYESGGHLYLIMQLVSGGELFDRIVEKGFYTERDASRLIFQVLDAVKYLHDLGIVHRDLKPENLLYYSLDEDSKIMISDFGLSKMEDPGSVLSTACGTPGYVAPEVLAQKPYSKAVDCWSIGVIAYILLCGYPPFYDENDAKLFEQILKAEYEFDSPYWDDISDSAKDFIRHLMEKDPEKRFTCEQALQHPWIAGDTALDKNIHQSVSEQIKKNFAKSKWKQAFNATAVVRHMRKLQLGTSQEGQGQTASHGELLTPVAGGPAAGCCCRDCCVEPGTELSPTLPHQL

One may read the inhibition as how much of the control response was suppressed. For `Cc1n[nH]c2ccnc(OC3CCCCC3)c12`, the inhibition in [1] came out at 92%; in experiment [2], 82%; in experiment [3], 60%; in [4], 37%; in the experiment filed under Homo sapiens it was 76%; in experiment [5], 86%. Moreover, the inhibition in experiment [6] was determined as 35%; in [7] it was 27%; in experiment [8] it was 20%; in experiment [9] it was 0%; in experiment [10] it was 41%.

For the compound `Cc1n[nH]c2ccnc(Nc3ccccc3F)c12`, the inhibition worked out at 62% in experiment [1]; 45% in experiment [2]; 67% in experiment [3]; 24% in experiment [4]; 67% in the experiment listed under Homo sapiens; 79% in experiment [5]. The inhibition in experiment [6] worked out at 49%; in experiment [7], 43%; in experiment [8], 17%; in experiment [9], 2%; in experiment [10], 23%.

For `Cc1n[nH]c2ccnc(Nc3ccc4ncsc4c3)c12`, the inhibition was determined as 78% in experiment [5], 13% in [7] and 0% in experiment [8].

In the case of `Cc1n[nH]c2ccnc(NC3CCCCC3)c12`, the inhibition was 79% in experiment [1]; 60% in [2]; 66% in [3]; 8% in [4]; 43% in the experiment filed under Homo sapiens; 86% in experiment [5]. Also, the inhibition in [6] was found to be 29%; in [7], 0%; in experiment [8], 10%; in experiment [9], 0%; in experiment [10] it was 13%.

(Values after ChEMBL document CHEMBL4330096, “Discovery of potent and selective 5-azaindazole inhibitors of leucine-rich repeat kinase 2 (LRRK2) - Part 1” (Bioorg Med Chem Lett, 2019).)
